Measured values from ChEMBL document CHEMBL4316592, “Synthesis of new derivatives of boehmeriasin A and their biological evaluation in liver cancer” (Eur J Med Chem, 2019).
Calls of active or inactive are those of the source. No cut-off for these calls is given here.

What was measured:
MCF7 = assay: Cytotoxicity against human MCF7 cells after 72 hrs by SRB assay; type: functional, cell-based; conditions: Homo sapiens, MCF7, 72 h; read-out: IC50
Method in brief: (§1)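 SRB assay. Cells plated per well (HCT116 3000; Huh7, Hep3B, HepG2, MCF-7 2000; Mahlavu, FOCUS, SNU475 1000) and grown 24 h. Compounds came from 20 mM DMSO stocks and were tested in triplicate, 40 to 2,5 (or 2,5 to 0,03) per printed range, for 72 h. Cells fixed in 10% TCA, stained with 0.4% SRB, dye dissolved in 10 mM Tris, A515 read. IC50 derived after DMSO normalization.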

HepG2 = assay: Cytotoxicity against human HepG2 cells after 72 hrs by SRB assay; type: functional, cell-based; conditions: Homo sapiens, HepG2, 72 h; read-out: IC50; method in brief: as §1
[1] = Cytotoxicity against human FOCUS cells after 72 hrs by SRB assay; type: functional, cell-based; conditions: Homo sapiens, 72 h; read-out: IC50; method in brief: as §1
MCF-12A = assay: Cytotoxicity against human MCF12A cells after 72 hrs by SRB assay; type: cell-based; conditions: Homo sapiens, MCF-12A, 72 h; read-out: IC50
Huh-7 [2] = assay: Cytotoxicity against human HuH7 cells after 24 hrs by RTCA analysis; type: functional, cell-based; conditions: Huh-7, 24 h
Method in brief: (§2)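 xCELLigence impedance real-time growth assay. Huh7 (2000) or Mahlavu (1000) cells plated, treated after 24 h at log phase with a 2-fold dilution series (4 steps) from a top concentration of 1. Cell index recorded every 10 min for 24 h, then every 30 min. Growth inhibition normalized to DMSO; IC50 taken at 24, 48, 72 h.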

Huh-7 [3] = assay: Cytotoxicity against human HuH7 cells after 48 hrs by RTCA analysis; type: functional, cell-based; conditions: Huh-7, 48 h; method in brief: as §2
Huh-7 [4] = assay: Cytotoxicity against human HuH7 cells after 72 hrs by RTCA analysis; type: functional, cell-based; conditions: Huh-7, 72 h; method in brief: as §2
Mahlavu [5] = assay: Cytotoxicity against human Mahlavu cells after 24 hrs by RTCA analysis; type: functional, cell-based; method in brief: as §2
Mahlavu [6] = assay: Induction of apoptosis in human Mahlavu cells assessed as increase in cytochrome C levels at 1 uM by Hoechst staining-based assay; type: functional, cell-based
Huh-7 [7] = assay: Induction of apoptosis in human HuH7 cells assessed as increase in cleaved PARP levels at 1 uM after 72 hrs by Western blot analysis; type: functional, cell-based
Mahlavu [8] = assay: Induction of apoptosis in human Mahlavu cells assessed as chromatin condensation at 1 uM by Hoechst staining-based assay; type: functional, cell-based
Huh-7 [9] = assay: Induction of apoptosis in human HuH7 cells assessed as viable cells at 1 uM after 24 hrs by Annexin V-FITC/propidium iodide staining-based flow cytometric analysis (reference value: 97.30%); type: functional; conditions: Huh-7, 24 h, read-out: Activity
Huh-7 [10] = assay: Induction of apoptosis in human HuH7 cells assessed as viable cells at 1 uM after 48 hrs by Annexin V-FITC/propidium iodide staining-based flow cytometric analysis (reference value: 97.42%); type: functional; conditions: Huh-7, 48 h, read-out: Activity
Huh-7 [11] = assay: Induction of apoptosis in human HuH7 cells assessed as early apoptotic cells at 1 uM after 48 hrs by Annexin V-FITC/propidium iodide staining-based flow cytometric analysis (reference value: 0.02%); type: functional
Huh-7 [12] = assay: Induction of apoptosis in human HuH7 cells assessed as late apoptotic cells at 1 uM after 48 hrs by Annexin V-FITC/propidium iodide staining-based flow cytometric analysis (reference value: 2.53%); type: functional
Huh-7 [13] = assay: Induction of apoptosis in human HuH7 cells assessed as necrotic cells at 1 uM after 48 hrs by Annexin V-FITC/propidium iodide staining-based flow cytometric analysis (reference value: 0.02%); type: functional
Huh-7 [14] = assay: Induction of apoptosis in human HuH7 cells assessed as early apoptotic cells at 1 uM after 72 hrs by Annexin V-FITC/propidium iodide staining-based flow cytometric analysis (reference value: 0.03%); type: functional
Mahlavu [15] = assay: Induction of apoptosis in human Mahlavu cells assessed as viable cells at 1 uM after 24 hrs by Annexin V-FITC/propidium iodide staining-based flow cytometric analysis (reference value: 98.51%); type: functional; conditions: read-out: Activity
Mahlavu [16] = assay: Induction of apoptosis in human Mahlavu cells assessed as necrotic cells at 1 uM after 24 hrs by Annexin V-FITC/propidium iodide staining-based flow cytometric analysis (reference value: 0.13%); type: functional
Mahlavu [17] = assay: Induction of apoptosis in human Mahlavu cells assessed as necrotic cells at 1 uM after 48 hrs by Annexin V-FITC/propidium iodide staining-based flow cytometric analysis (reference value: 0.07%); type: functional
Mahlavu [18] = assay: Induction of apoptosis in human Mahlavu cells assessed as viable cells at 1 uM after 72 hrs by Annexin V-FITC/propidium iodide staining-based flow cytometric analysis (reference value: 96.05%); type: functional; conditions: read-out: Activity
Mahlavu [19] = assay: Induction of apoptosis in human Mahlavu cells assessed as late apoptotic cells at 1 uM after 72 hrs by Annexin V-FITC/propidium iodide staining-based flow cytometric analysis (reference value: 3.48%); type: functional
Huh-7 [20] = assay: Cell cycle arrest in human HuH7 cells assessed as accumulation of cells at G1 phase at 1 uM after 48 hrs by propidium iodide staining-based flow cytometric analysis (reference value: 44.2%); type: functional
Huh-7 [21] = assay: Cell cycle arrest in human HuH7 cells assessed as accumulation of cells at subG1 phase at 1 uM after 72 hrs by propidium iodide staining-based flow cytometric analysis (reference value: 4.7%); type: functional
Mahlavu [22] = assay: Cell cycle arrest in human Mahlavu cells assessed as accumulation of cells at subG1 phase at 1 uM after 24 hrs by propidium iodide staining-based flow cytometric analysis (reference value: 18.3%); type: functional
Mahlavu [23] = assay: Cell cycle arrest in human Mahlavu cells assessed as accumulation of cells at G2/M phase at 1 uM after 48 hrs by propidium iodide staining-based flow cytometric analysis (reference value: 22.3%); type: functional
Mahlavu [24] = assay: Cell cycle arrest in human Mahlavu cells assessed as accumulation of cells at subG1 phase at 1 uM after 72 hrs by propidium iodide staining-based flow cytometric analysis (reference value: 22.4%); type: functional
Mahlavu [25] = assay: Cell cycle arrest in human Mahlavu cells assessed as accumulation of cells at S phase at 1 uM after 72 hrs by propidium iodide staining-based flow cytometric analysis (reference value: 13%); type: functional
Mahlavu [26] = assay: Cell cycle arrest in human Mahlavu cells assessed as accumulation of cells at G2/M phase at 1 uM after 72 hrs by propidium iodide staining-based flow cytometric analysis (reference value: 20%); type: functional
Homo sapiens = organism: Homo sapiens; assay: Induction of SAPK/JNK phosphorylation at Thr183/Tye185 residues in human HuH7 cells at 1 uM after 24 to 72 hrs by Western blot analysis; type: cell-based
Mahlavu [27] = assay: Modulation of SAPK/JNK phosphorylation at Thr183/Tye185 residues in human Mahlavu cells at 1 uM after 24 to 72 hrs by Western blot analysis; type: cell-based
Huh-7 [28] = assay: Down-regulation of CDK1 protein expression in human HuH7 cells at 1 uM after 24 to 72 hrs by Western blot analysis; type: functional, cell-based
Mahlavu [29] = assay: Down-regulation of cyclin-B1 protein expression in human Mahlavu cells at 1 uM after 24 to 72 hrs by Western blot analysis; type: functional, cell-based
Mahlavu [30] = assay: Down-regulation of CDK1 protein expression in human Mahlavu cells at 1 uM after 24 to 72 hrs by Western blot analysis; type: functional, cell-based

`COc1ccc2c3c(c4cc(OC)c(OC)cc4c2c1)CN1CCCC[C@@H]1C3` showed an IC50 (MCF7) of 5 nM, an IC50 (HepG2) of 60 nM and an IC50 [1] of 20 nM. The IC50 (MCF-12A) was 70 nM, the IC50 (Huh-7 [2]) was 1400 nM and the IC50 (Huh-7 [3]) was 700 nM. The IC50 (Huh-7 [4]) was 700 nM, the IC50 (Mahlavu [5]) was 200 nM and the Activity (Mahlavu [6]) was “Active”. For the same molecule, the Activity (Huh-7 [7]) was “Active”, the Activity (Mahlavu [8]) was “Active” and the viability at 1 µM (Huh-7 [9]) was 98.9%. The viability at 1 µM (Huh-7 [10]) was 93.8%, the Activity (Huh-7 [11]) was 0.18% and the Activity (Huh-7 [12]) was 5.96%. For the same molecule, the Activity (Huh-7 [13]) was 0.07%, the Activity (Huh-7 [14]) was 0.1% and the viability at 1 µM (Mahlavu [15]) was 94.2%. It also gave an Activity (Mahlavu [16]) of 0.57%, an Activity (Mahlavu [17]) of 1.16% and a viability at 1 µM (Mahlavu [18]) of 85.3%. The Activity (Mahlavu [19]) was 12.74%, the Activity (Huh-7 [20]) was 54.6% and the Activity (Huh-7 [21]) was 57.5%. For the same molecule, the Activity (Mahlavu [22]) was 15%, the Activity (Mahlavu [23]) was 16.6% and the Activity (Mahlavu [24]) was 26.9%. For the same molecule, the Activity (Mahlavu [25]) was 9.1%, the Activity (Mahlavu [26]) was 49.9% and the Activity (Homo sapiens) was “Active”. For the same molecule, the Activity (Mahlavu [27]) was “Active”, the Activity (Huh-7 [28]) was “Active” and the Activity (Mahlavu [29]) was “Active”. The Activity (Mahlavu [30]) was “Active”.

In the case of `COc1ccc2c3c(c4cc(OC)c(OC)cc4c2c1)CN1CCCCC1C3O` (racemic), the IC50 (MCF7) is reported as 1 nM, the IC50 (HepG2) is reported as 2700 nM and the IC50 [1] is reported as 12 nM. The IC50 (MCF-12A) was < 2000 nM, the IC50 (Huh-7 [2]) was 800 nM and the IC50 (Huh-7 [3]) was 500 nM. The IC50 (Huh-7 [4]) was 400 nM, the IC50 (Mahlavu [5]) was 10 nM and the Activity (Mahlavu [6]) was “Active”. For the same molecule, the Activity (Huh-7 [7]) was “Active”, the Activity (Mahlavu [8]) was “Active” and the viability at 1 µM (Huh-7 [9]) was 99.1%. It also gave a viability at 1 µM (Huh-7 [10]) of 94.2%, an Activity (Huh-7 [11]) of 0.07% and an Activity (Huh-7 [12]) of 5.52%. For the same molecule, the Activity (Huh-7 [13]) was 0.16%, the Activity (Huh-7 [14]) was 0.2% and the viability at 1 µM (Mahlavu [15]) was 98.3%. For the same molecule, the Activity (Mahlavu [16]) was 0.13%, the Activity (Mahlavu [17]) was 0.07% and the viability at 1 µM (Mahlavu [18]) was 62.7%. For the same molecule, the Activity (Mahlavu [19]) was 35.08%, the Activity (Huh-7 [20]) was 35.5% and the Activity (Huh-7 [21]) was 62.9%. It also gave an Activity (Mahlavu [22]) of 16.5%, an Activity (Mahlavu [23]) of 32.9% and an Activity (Mahlavu [24]) of 48.9%. The Activity (Mahlavu [25]) was 10.2%, the Activity (Mahlavu [26]) was 31.4% and the Activity (Homo sapiens) was “Active”. The Activity (Mahlavu [27]) was “Active”, the Activity (Huh-7 [28]) was “Active” and the Activity (Mahlavu [29]) was “Active”. For the same molecule, the Activity (Mahlavu [30]) was “Active”.
